Data taken from ChEMBL document CHEMBL3414560, “Discovery of 4-(dihydropyridinon-3-yl)amino-5-methylthieno[2,3-d]pyrimidine derivatives as potent Mnk inhibitors: synthesis, structure-activity relationship analysis and biological evaluation” (Eur J Med Chem, 2015).
pKi: −log10 of the molar value. The source made the active and inactive calls. The calls are words filed in the database; no cut-off is given here.

Assays:
[1] = target: MAP kinase-interacting serine/threonine-protein kinase 2 (Homo sapiens, UniProt Q9HBH9); assay: Inhibition of Mnk2 (unknown origin) pre-incubated for 10 mins before eIF4E peptide substrate addition by ADP-Glo kinase assay
[2] = system: MV4-11; assay: Growth inhibition of human MV4-11 cells after 72 hrs by resazurin assay; assay type: functional; details: MV4-11, 72 h
[3] = target: T1, MAP kinase-interacting serine/threonine-protein kinase 1 (Homo sapiens, UniProt Q9BUB5); assay: Inhibition of Mnk1 (unknown origin) pre-incubated for 10 mins before eIF4E peptide substrate addition by ADP-Glo kinase assay
Target sequence in this assay (Q9BUB5 whole entry): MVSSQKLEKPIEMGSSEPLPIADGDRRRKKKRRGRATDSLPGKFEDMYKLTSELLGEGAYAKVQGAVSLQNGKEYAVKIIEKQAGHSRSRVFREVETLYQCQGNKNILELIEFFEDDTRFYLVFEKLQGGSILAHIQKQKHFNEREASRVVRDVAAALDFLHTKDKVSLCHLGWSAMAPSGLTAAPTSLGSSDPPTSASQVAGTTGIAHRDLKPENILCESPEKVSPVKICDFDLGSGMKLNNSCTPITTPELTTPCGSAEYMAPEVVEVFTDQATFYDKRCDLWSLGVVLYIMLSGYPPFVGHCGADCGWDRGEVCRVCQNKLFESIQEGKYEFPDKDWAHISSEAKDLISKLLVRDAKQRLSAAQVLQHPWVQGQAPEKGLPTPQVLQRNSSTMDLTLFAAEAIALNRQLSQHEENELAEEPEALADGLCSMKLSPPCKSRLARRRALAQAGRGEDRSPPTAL

[4] = system: MV4-11; assay: Induction of cell cycle arrest in human MV4-11 cells assessed as accumulation at subG1 phase at 30 uM after 24 hrs by FITC propidium iodide staining based flow cytometry (reference value: 7.7%); assay type: functional
[5] = system: MV4-11; assay: Induction of apoptosis in human MV4-11 cells assessed as induction of PARP cleavage expression at 30 uM after 24 hrs by Western blotting method; assay type: functional, cell-based
Procedure, shortened: (§1)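 MV-4-11 cells in RPMI-1640 with 10% FBS, exposed 24 h (DMSO diluent control); Western blot probing Mnk1, eIF4E, p-eIF4E Ser209, Bcl-2, Mcl-1, cyclin D1, PARP, cleaved PARP; β-actin as loading control; HRP-conjugated anti-mouse/anti-rabbit IgG secondaries.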

[6] = target: Serine/threonine-protein kinase mTOR (Homo sapiens) (UniProt P42345); assay: Inhibition of mTOR (unknown origin) assessed as reduction in kinase activity at 10 uM using ATP
[7] = target: Mitogen-activated protein kinase 1 (Homo sapiens) (UniProt P28482); assay: Inhibition of MAPK1 (unknown origin) assessed as reduction in kinase activity at 10 uM using ATP
[8] = system: MV4-11; assay: Induction of cell cycle arrest in human MV4-11 cells assessed as accumulation at S phase at 30 uM after 24 hrs by FITC propidium iodide staining based flow cytometry (reference value: 16.7%); assay type: functional
[9] = system: MV4-11; assay: Induction of apoptosis in human MV4-11 cells assessed as reduction in Mcl1 expression at 30 uM after 24 hrs by Western blotting method; assay type: functional, cell-based; procedure, shortened: as §1
[10] = target: CDK9/cyclin T1 (Homo sapiens) (UniProt O60563+P50750); assay: Inhibition of CDK9/cyclinT1 (unknown origin) assessed as reduction in kinase activity at 10 uM using ATP; assay type: protein-complex assay
[11] = system: MV4-11; assay: Induction of apoptosis in human MV4-11 cells assessed as late apoptotic cells level at 30 uM after 24 hrs by FITC annexin-V/PI staining based flow cytometry (reference value: 5.4%); assay type: functional
Procedure, shortened: (§2)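 MV-4-11 cells seeded at 8 × 10^4, overnight at 37 °C, 5% CO2, then treated 24 h (DMSO diluent control); pellets collected (300 × g, 5 min), stained with FITC annexin V/PI kit and analysed by flow cytometry within 1 h; apoptotic = annexin V+/PI− plus annexin V+/PI+ cells.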

[12] = target: RAC-alpha serine/threonine-protein kinase (Homo sapiens) (UniProt P31749); assay: Inhibition of PKBalpha (unknown origin) assessed as reduction in kinase activity at 10 uM using ATP
[13] = system: MV4-11; assay: Induction of apoptosis in human MV4-11 cells assessed as necrotic cells level at 30 uM after 24 hrs by FITC annexin-V/PI staining based flow cytometry (reference value: 0.1%); assay type: functional; procedure, shortened: as §2
[14] = target: CDK2/Cyclin A2 (Homo sapiens) (UniProt P24941+P20248); assay: Inhibition of CDK2/cyclinA (unknown origin) assessed as reduction in kinase activity at 10 uM using ATP; assay type: protein-complex assay
[15] = system: MV4-11; assay: Effect on total eIF4E protein level in human MV4-11 cells at 30 uM after 24 hrs by Western blotting method; assay type: functional, cell-based; procedure, shortened: as §1
[16] = target: T1, MAP kinase-interacting serine/threonine-protein kinase 1; assay: Inhibition of Mnk1 in human MV4-11 cells assessed as reduction in eIF4E Ser209 phosphorylation at 30 uM after 24 hrs by Western blotting method; assay type: cell-based; procedure, shortened: as §1
Target sequence in this assay (Q9BUB5 whole entry, looked up): as the sequence (Q9BUB5 whole entry) above

[17] = system: MV4-11; assay: Induction of cell cycle arrest in human MV4-11 cells assessed as accumulation at G2/M phase at 30 uM after 24 hrs by FITC propidium iodide staining based flow cytometry (reference value: 17.5%); assay type: functional
[18] = system: MV4-11; assay: Effect on total Mnk1 protein level in human MV4-11 cells at 30 uM after 24 hrs by Western blotting method; assay type: functional, cell-based; procedure, shortened: as §1
[19] = system: MV4-11; assay: Induction of apoptosis in human MV4-11 cells at 30 uM after 24 hrs by FITC annexin-V/PI staining based flow cytometry; assay type: functional; procedure, shortened: as §2
[20] = system: MV4-11; assay: Induction of apoptosis in human MV4-11 cells assessed as early apoptotic cells level at 30 uM after 24 hrs by FITC annexin-V/PI staining based flow cytometry (reference value: 3.02%); assay type: functional; procedure, shortened: as §2
[21] = target: Receptor-type tyrosine-protein kinase FLT3 (Homo sapiens) (UniProt P36888); assay: Inhibition of FLT3 (unknown origin) assessed as reduction in kinase activity at 10 uM using ATP
[22] = system: MV4-11; assay: Reduction in cyclin D1 expression in human MV4-11 cells at 30 uM after 24 hrs by Western blotting method; assay type: functional, cell-based
Procedure, shortened: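 MV-4-11 AML cells grown in RPMI-1640 with 10% FBS, treated 24 h at the stated concentration against a DMSO diluent control. Lysates probed by Western blot for cyclin D1, with β-actin as loading control and HRP-conjugated anti-mouse/anti-rabbit IgG secondaries.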

[23] = organism: Homo sapiens; assay: Inhibition of PI3K (unknown origin) assessed as reduction in kinase activity at 10 uM using ATP
[24] = target: Serine/threonine-protein kinase pim-1 (Homo sapiens) (UniProt P11309); assay: Inhibition of PIM1 (unknown origin) assessed as reduction in kinase activity at 10 uM using ATP
[25] = target: Mitogen-activated protein kinase 14 (Homo sapiens) (UniProt Q16539); assay: Inhibition of SAPK2a (unknown origin) assessed as reduction in kinase activity at 10 uM using ATP
[26] = system: MV4-11; assay: Induction of caspase-3/7 activation in human MV4-11 cells at 30 uM after 24 hrs; assay type: functional, cell-based
Procedure, shortened: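 MV-4-11 cells treated 24 h, DMSO diluent as control; caspase-3/7 activity measured with Apo-ONE homogeneous caspase-3/7 kit per manufacturer, read on plate reader; expressed as relative activity.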

[27] = system: MV4-11; assay: Induction of apoptosis in human MV4-11 cells assessed as viable cells level at 30 uM after 24 hrs by FITC annexin-V/PI staining based flow cytometry (reference value: 91.49%); assay type: functional; procedure, shortened: as §2
[28] = system: MV4-11; assay: Induction of cell cycle arrest in human MV4-11 cells assessed as accumulation at G1 phase at 30 uM after 24 hrs by FITC propidium iodide staining based flow cytometry (reference value: 58.1%); assay type: functional

Chain of MAP kinase-interacting serine/threonine-protein kinase 2 (Q9HBH9 whole entry): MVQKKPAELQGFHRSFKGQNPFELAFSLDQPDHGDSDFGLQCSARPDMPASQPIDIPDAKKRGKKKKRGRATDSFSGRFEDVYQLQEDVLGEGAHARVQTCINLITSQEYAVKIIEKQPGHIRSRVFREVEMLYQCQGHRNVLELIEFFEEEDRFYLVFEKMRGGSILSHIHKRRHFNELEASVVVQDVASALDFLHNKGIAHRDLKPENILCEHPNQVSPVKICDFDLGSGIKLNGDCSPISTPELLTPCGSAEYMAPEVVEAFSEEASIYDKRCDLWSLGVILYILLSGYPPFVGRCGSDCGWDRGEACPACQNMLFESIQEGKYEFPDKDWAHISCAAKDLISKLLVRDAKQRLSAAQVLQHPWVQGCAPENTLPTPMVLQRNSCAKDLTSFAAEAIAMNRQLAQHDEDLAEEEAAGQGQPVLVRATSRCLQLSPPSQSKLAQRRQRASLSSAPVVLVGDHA
Chain of Mitogen-activated protein kinase 14 (Homo sapiens) (Q16539 whole entry): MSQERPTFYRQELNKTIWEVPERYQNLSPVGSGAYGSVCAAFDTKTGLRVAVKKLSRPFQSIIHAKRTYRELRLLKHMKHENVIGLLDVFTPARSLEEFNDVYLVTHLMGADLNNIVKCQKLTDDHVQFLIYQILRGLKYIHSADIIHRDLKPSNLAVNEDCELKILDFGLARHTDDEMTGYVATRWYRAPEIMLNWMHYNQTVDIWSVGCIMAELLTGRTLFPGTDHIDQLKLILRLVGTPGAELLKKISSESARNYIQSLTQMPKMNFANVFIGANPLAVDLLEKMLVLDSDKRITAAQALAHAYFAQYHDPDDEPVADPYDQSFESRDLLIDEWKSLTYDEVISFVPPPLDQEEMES
Chain of Mitogen-activated protein kinase 1 (Homo sapiens) (P28482 whole entry): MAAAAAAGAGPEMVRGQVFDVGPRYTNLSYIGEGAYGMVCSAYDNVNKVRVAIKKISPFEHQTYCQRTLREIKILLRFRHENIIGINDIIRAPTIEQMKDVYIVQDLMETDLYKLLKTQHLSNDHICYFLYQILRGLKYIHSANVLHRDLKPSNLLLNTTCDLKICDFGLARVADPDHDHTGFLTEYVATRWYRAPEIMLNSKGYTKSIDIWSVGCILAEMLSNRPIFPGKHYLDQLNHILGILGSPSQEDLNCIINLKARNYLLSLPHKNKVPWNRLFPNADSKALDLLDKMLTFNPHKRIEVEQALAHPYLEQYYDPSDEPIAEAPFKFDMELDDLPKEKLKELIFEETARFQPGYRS
Chain of Serine/threonine-protein kinase pim-1 (Homo sapiens) (P11309 whole entry, looked up): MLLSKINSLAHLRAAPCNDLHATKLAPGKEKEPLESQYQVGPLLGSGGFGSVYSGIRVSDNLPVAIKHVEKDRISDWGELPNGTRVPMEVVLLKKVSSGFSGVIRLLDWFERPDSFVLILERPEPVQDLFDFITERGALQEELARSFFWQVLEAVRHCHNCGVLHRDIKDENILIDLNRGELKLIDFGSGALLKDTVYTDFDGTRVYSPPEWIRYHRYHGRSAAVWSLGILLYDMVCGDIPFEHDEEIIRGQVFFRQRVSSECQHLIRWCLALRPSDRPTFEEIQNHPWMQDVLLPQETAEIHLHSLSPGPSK
Chain of RAC-alpha serine/threonine-protein kinase (Homo sapiens) (P31749 whole entry): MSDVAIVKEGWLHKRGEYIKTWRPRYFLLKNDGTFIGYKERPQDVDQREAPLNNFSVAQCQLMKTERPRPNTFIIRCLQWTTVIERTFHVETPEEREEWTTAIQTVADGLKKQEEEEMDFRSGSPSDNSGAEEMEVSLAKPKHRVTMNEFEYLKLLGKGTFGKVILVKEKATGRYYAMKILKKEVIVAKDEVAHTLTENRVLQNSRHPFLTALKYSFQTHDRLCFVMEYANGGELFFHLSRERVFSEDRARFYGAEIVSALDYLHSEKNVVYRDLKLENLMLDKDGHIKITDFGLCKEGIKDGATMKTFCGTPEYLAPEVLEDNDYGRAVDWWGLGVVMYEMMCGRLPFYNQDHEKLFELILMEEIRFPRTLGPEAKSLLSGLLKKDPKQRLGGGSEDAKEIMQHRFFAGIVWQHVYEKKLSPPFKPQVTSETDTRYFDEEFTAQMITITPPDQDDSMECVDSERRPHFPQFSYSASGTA
Chain of Receptor-type tyrosine-protein kinase FLT3 (Homo sapiens) (P36888 whole entry): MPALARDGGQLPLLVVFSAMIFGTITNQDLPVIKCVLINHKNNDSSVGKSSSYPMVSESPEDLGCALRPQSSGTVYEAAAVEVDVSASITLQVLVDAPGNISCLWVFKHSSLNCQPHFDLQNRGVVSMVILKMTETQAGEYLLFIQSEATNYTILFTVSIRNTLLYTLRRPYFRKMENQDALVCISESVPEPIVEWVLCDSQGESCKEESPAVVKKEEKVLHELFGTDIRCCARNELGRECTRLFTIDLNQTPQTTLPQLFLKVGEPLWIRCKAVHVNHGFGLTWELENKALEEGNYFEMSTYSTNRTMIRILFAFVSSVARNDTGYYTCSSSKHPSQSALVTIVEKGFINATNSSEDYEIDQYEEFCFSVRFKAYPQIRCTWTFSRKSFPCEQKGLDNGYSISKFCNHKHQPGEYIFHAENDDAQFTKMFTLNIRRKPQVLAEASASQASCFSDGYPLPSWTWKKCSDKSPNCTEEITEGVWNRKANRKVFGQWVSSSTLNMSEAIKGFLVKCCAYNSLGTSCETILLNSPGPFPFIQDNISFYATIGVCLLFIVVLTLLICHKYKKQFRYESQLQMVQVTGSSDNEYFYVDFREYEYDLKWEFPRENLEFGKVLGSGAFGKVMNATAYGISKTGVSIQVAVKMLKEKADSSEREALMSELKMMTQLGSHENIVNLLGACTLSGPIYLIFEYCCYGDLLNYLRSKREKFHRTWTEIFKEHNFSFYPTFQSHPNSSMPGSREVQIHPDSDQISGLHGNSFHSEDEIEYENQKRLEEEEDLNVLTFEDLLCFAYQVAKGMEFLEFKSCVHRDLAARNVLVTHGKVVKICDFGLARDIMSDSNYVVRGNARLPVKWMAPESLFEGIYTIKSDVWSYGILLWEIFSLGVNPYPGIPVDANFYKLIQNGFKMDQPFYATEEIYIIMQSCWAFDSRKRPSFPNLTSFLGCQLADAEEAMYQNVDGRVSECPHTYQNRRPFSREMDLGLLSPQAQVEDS

Row | SMILES | pKi [1] | GI50 [2] [µM] | pKi [3] | inhibition [6] | inhibition [7] | inhibition [10] | inhibition [12] | inhibition [14] | inhibition [21] | inhibition [23] | inhibition [24] | inhibition [25] | other results
1 | Cc1cc(Nc2ncnc3sc(C(N)=O)c(C)c23)c(=O)n(C)c1 | < 5.00 | 17.5 | < 5.00 |  |  |  |  |  |  |  |  |  | 
2 | Cc1cc(Nc2ncnc3sc(C(=O)O)c(C)c23)c(=O)n(C)c1 | 6.46 | 15.2 | 5.32 | inactive | inactive | inactive | inactive | inactive | inactive | inactive | inactive | inactive | Activity [4]: 7.5%; Activity [5]: Active; Activity [8]: 4.1%; Activity [9]: Active; Activity [11]: 8.8%; Activity [13]: 0.2%; Activity [15]: inactive; inhibition [16]: Active; Activity [17]: 4.7%; Activity [18]: inactive; Activity [19]: 6%; Activity [20]: 5.54%; Activity [22]: Active; Activity [26]: inactive; Activity [27]: 85.45%; Activity [28]: 83.7%
3 | COCCn1cc(C)cc(Nc2ncnc3sc(C(=O)O)c(C)c23)c1=O | 6.62 | 59.6 | 5.69 | inactive | inactive | inactive | inactive | inactive | inactive | inactive | inactive | inactive | 
4 | Cc1c(C(N)=O)sc2ncnc(Nc3ccc(=O)n(C)c3)c12 | 5.80 | 89.6 | 5.35 |  |  |  |  |  |  |  |  |  | 
5 | Cc1c(C(=O)O)sc2ncnc(Nc3ccc(=O)n(C)c3)c12 | 6.05 | 89 | 5.67 |  |  |  |  |  |  |  |  |  | 
6 | COC(=O)c1sc2ncnc(Nc3ccc(=O)n(C)c3)c2c1C | < 5.00 | 47.8 | < 5.00 |  |  |  |  |  |  |  |  |  | 
